Data reported in ChEMBL document CHEMBL1154322, “Optimization of the antitumor efficacy of a synthetic mitochondrial toxin by increasing the residence time in the cytosol” (J Med Chem, 2009).
Activity calls are given as the source filed them. The calls are words filed in the database; no cut-off is given here.

Columns and labels:
[1] = Antiproliferative activity against BAEC after 72 hrs by MTT assay in presence of 100 uM gamma-glutamyl cysteine synthase inhibitor buthionine sulfoximine; assay type: functional, Bos taurus
[2] = Potency ratio, ratio of IC50 for 4-(N-(S-Glutathionylacetyl)amino)phenylarsonous acid to compound for BAEC after 48 hrs by propidium iodide staining; assay type: functional, Bos taurus
[3] = system: BAEC; assay: Antiproliferative activity against MRP1/2 inhibitor MK571 pretreated BAEC at 0.3 uM after 72 hrs by MTT assay; assay type: functional; settings: Bos taurus
How it was run: (§1)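 BAE cells pretreated 30 min with 15 μM MK571 or 2 μM Reversan, then incubated with 0.3 μM compound for 72 h; viability by MTT as % of control; mean ± SD of triplicates.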

[4] = Drug accumulation in BAEC assessed as accumulation rate up to 4 hrs by inductively coupled plasma spectrometry relative to 4-(N-(S-Glutathionylacetyl)amino)phenylarsonous acid; assay type: ADME, Bos taurus; settings: cattle
How it was run: (§2)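 BAE cells seeded in 6-well plates, attached overnight, fresh medium, then 50 μM arsenical for up to 4 h; cytosolic arsenic by inductively coupled plasma spectrometry; accumulation rate (pmol As per 10^6 cells per min) from linear least-squares fit; triplicates.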

[5] = system: HEK293; assay: Resistance index, ratio of IC50 for HEK293 cells overexpressing MRP4 to IC50 for wild type HEK293 cells; assay type: functional, Homo sapiens
How it was run: (§3)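 Transfected MDCKII (MRP1-3), HEK293 (MRP4, MRP5) or MEF3.8 (MRP6, MDR1, BCRP) lines grown in DMEM with 10% calf serum; IC50 for proliferation arrest of each transfectant divided by IC50 of non-transfected parental cells.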

[6] = system: BAEC; assay: Antiproliferative activity against MRP1/2 inhibitor Reversan pretreated BAEC at 0.3 uM after 72 hrs by MTT assay; assay type: functional, cell-based; settings: Bos taurus; how it was run: as §1
[7] = Resistance index, ratio of IC50 for MDCK2 cells overexpressing MRP1 to IC50 for wild type MDCK2 cells; assay type: functional, Canis lupus familiaris; how it was run: as §3
[8] = system: BXPC-3; assay: Antitumor activity against human BxPC3 cells xenografted in BALB/c mouse assessed as tumor doubling time at 0.5 mg/kg/day, sc (Rvb= 9.4 +/- 1.4 days); assay type: functional; settings: route subcutaneous
[9] = Antiproliferative activity against BAEC after 72 hrs by MTT assay in presence of 3 uM MRP1/2 inhibitor Reversan and 20 uM gamma-glutamyl cysteine synthase inhibitor buthionine sulfoximine; assay type: functional, cell-based; settings: Bos taurus
[10] = system: HEK293; assay: Resistance index, ratio of IC50 for mouse MEF3.8 cells overexpressing MDR1 to IC50 for wild type […]; assay type: functional
[11] = Antiproliferative activity against BAEC after 72 hrs by MTT assay in presence of 3 uM MRP1/2 inhibitor Reversan; assay type: functional, cell-based; settings: Bos taurus
[12] = Potency ratio, ratio of IC50 for 4-(N-(S-cysteinylglycylacetyl)amino)phenylarsonous acid to compound for BAEC after 24 hrs by MTT assay; assay type: functional, Bos taurus
[13] = system: BXPC-3; assay: Antitumor activity against human BxPC3 cells xenografted in BALB/c mouse assessed as tumor doubling time at 0.25 mg/kg/day, sc (Rvb= 9.4 +/- 1.4 days); assay type: functional; settings: route subcutaneous
[14] = system: BAEC; assay: (§4) Antiproliferative activity against BAEC after 72 hrs by MTT assay; assay type: functional; settings: Bos taurus
How it was run: (§5)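 Cells seeded in 96-well plates, attached overnight at 37 °C, 5% CO2, then cultured 72 h in medium with 10% fetal calf serum plus compound. Viability by MTT, formazan dissolved in DMSO, absorbance 550 nm; expressed as % of untreated control; IC50 = concentration inhibiting proliferation by 50%.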

[15] = as §4; assay type: functional, Bos taurus; how it was run: as §5
[16] = system: K562; assay: Antiproliferative activity against human K562 cells after 72 hrs by MTT assay; assay type: functional, cell-based; settings: K562, 72 h; how it was run: as §5
[17] = Drug accumulation in BAEC assessed as accumulation rate up to 4 hrs by inductively coupled plasma spectrometry relative to 4-(N-(S-cysteinylacetyl)amino)phenylarsonous acid; assay type: ADME, Bos taurus; settings: cattle; how it was run: as §2
[18] = system: BXPC-3; assay: Potency ratio, ratio of antitumor activity of 4-(N-(S-Glutathionylacetyl)amino)phenylarsonous acid to compound antitumor activity against human BxPC3 cells xenografted in BALB/c; assay type: functional
[19] = system: Lewis lung carcinoma cell line; assay: Antiproliferative activity against mouse LLC cells after 72 hrs by MTT assay; assay type: functional, cell-based; how it was run: as §5
[20] = system: Mus musculus; assay: Toxicity in human BxPC3 cells xenografted BALB/c mouse at 0.25 mg/kg/day, sc for 28 days; assay type: organism-based, BXPC-3; set-up: route subcutaneous; settings: in vivo, 672 h
How it was run: (§6)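 Female Balb C nude mice bearing s.c. BxPC-3 tumors given compound via 28-day s.c. flank micro-osmotic pumps; animal weight measured every 2 or 3 days and signs of toxicity observed.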

[21] = system: BXPC-3; assay: Antitumor activity against human BxPC3 cells xenografted in BALB/c mouse assessed as tumor doubling time at 5 mg/kg/day, sc dosed for 18 days; assay type: functional, organism-based
[22] = Antiproliferative activity against MDCK2 cells after 72 hrs by MTT assay; assay type: functional, cell-based; settings: Canis lupus familiaris, MDCK-II; how it was run: as §5
[23] = system: PANC-1; assay: Antiproliferative activity against human PANC1 cells after 72 hrs by MTT assay; assay type: functional, cell-based; settings: PANC-1, 72 h; how it was run: as §5
[24] = system: MCF7; assay: Antiproliferative activity against human MCF7 cells after 72 hrs by MTT assay; assay type: functional, cell-based; settings: MCF7, 72 h; how it was run: as §5
[25] = system: HT-1080; assay: Antiproliferative activity against human HT1080 cells after 72 hrs by MTT assay; assay type: functional, cell-based; settings: HT-1080, 72 h; how it was run: as §5
[26] = system: BXPC-3; assay: Antitumor activity against human BxPC3 cells xenografted in BALB/c mouse assessed as reduction of tumor proliferative index at 0.25 mg/kg/day, sc dosed for 18 days; assay type: functional, organism-based
How it was run: (§7)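 Female 7-9 week Balb C nude mice given 3 × 10^6 BxPC-3 cells s.c. in proximal midline; at ~50 mm3, randomized and given s.c. flank micro-osmotic pumps (vehicle or 0.25 mg/kg/day) for 18 days. Excised tumors formalin-fixed, paraffin sections immunostained for CD31 (microvessels counted in five hot spots) or PCNA (positive cells per 100 tumor cells, three fields); one-way ANOVA.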

[27] = Potency ratio, ratio of IC50 for 4-(N-(S-cysteinylacetyl)amino)phenylarsonous acid to compound for BAEC after 24 hrs by MTT assay; assay type: functional, Bos taurus
[28] = Drug accumulation in BAEC in presence of MRP1/2 inhibitor Reversan by inductively coupled plasma spectrometry relative to untreated control; assay type: ADME, Bos taurus; settings: cattle
How it was run: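 BAE cells incubated 2 h with 50 μM arsenical with or without 5 μM Reversan; cellular arsenic by inductively coupled plasma spectrometry, expressed as % increase in accumulation; triplicates, two experiments.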

[29] = system: HEK293; assay: Resistance index, ratio of IC50 for mouse MEF3.8 cells overexpressing MRP6 to IC50 for wild type […]; assay type: functional
[30] = Antiproliferative activity against mouse bEND.3 cells after 72 hrs by MTT assay; assay type: functional, cell-based; settings: BEND3, 72 h; how it was run: as §5
[31] = system: BXPC-3; assay: Antiproliferative activity against human BxPC3 cells after 72 hrs by MTT assay; assay type: functional, cell-based; settings: BXPC-3, 72 h; how it was run: as §5
[32] = Antiproliferative activity against BAEC after 72 hrs by MTT assay in presence of 20 uM gamma-glutamyl cysteine synthase inhibitor buthionine sulfoximine; assay type: functional, cell-based; settings: Bos taurus
[33] = system: Mus musculus; assay: Toxicity in human BxPC3 cells xenografted BALB/c mouse at 0.5 mg/kg/day, sc for 28 days; assay type: organism-based, BXPC-3; set-up: route subcutaneous; settings: in vivo, 672 h; how it was run: as §6
[34] = system: BAEC; assay: Antiproliferative activity against OATP inhibitor DIDS pretreated BAEC at 3 uM after 24 hrs by MTT assay; assay type: functional, cell-based; settings: Bos taurus
How it was run: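 BAE cells untreated or pretreated 30 min with 500 μM DIDS, then 3 μM compound for 24 h; viability by MTT, % of control; triplicates, two experiments.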

[35] = Resistance index, ratio of IC50 for MDCK2 cells overexpressing MRP2 to IC50 for wild type MDCK2 cells; assay type: functional, Canis lupus familiaris; how it was run: as §3
[36] = system: BXPC-3; assay: Antiangiogenic activity against human BxPC3 cells xenografted in BALB/c mouse assessed as reduction of tumor blood vessel density at 0.25 mg/kg/day, sc dosed for 18 days; assay type: functional, organism-based; how it was run: as §7
[37] = Potency ratio, ratio of IC50 for 4-(N-(S-Glutathionylacetyl)amino)phenylarsonous acid to compound for BAEC after 24 hrs by MTT assay; assay type: functional, Bos taurus
[38] = Antiproliferative activity against HMEC1 cells after 72 hrs by MTT assay; assay type: functional, cell-based; settings: Homo sapiens, HMEC-1, 72 h; how it was run: as §5
[39] = system: HCT-116; assay: Antiproliferative activity against human HCT116 cells after 72 hrs by MTT assay; assay type: functional, cell-based; settings: HCT-116, 72 h; how it was run: as §5
[40] = system: HEK293; assay: Resistance index, ratio of IC50 for HEK293 cells overexpressing MRP5 to IC50 for wild type HEK293 cells; assay type: functional, Homo sapiens; how it was run: as §3
[41] = system: HEK293; assay: Resistance index, ratio of IC50 for mouse MEF3.8 cells overexpressing BCRP to IC50 for wild type […]; assay type: functional
[42] = Drug accumulation in BAEC assessed as accumulation rate up to 4 hrs by inductively coupled plasma spectrometry relative to 4-(N-(S-cysteinylglycylacetyl)amino)phenylarsonous acid; assay type: ADME, Bos taurus; settings: cattle; how it was run: as §2
[43] = Resistance index, ratio of IC50 for MDCK2 cells overexpressing MRP3 to IC50 for wild type MDCK2 cells; assay type: functional, Canis lupus familiaris; how it was run: as §3
[44] = Reduction of cell viability in BAEC after 48 hrs by propidium iodide staining; assay type: functional, cell-based; settings: Bos taurus

CC(C)(SCC(=O)Nc1ccc([As](O)O)cc1)[C@@H](N)C(=O)O
Activity [1]: 16 nM | Ratio IC50 [2]: 21 | Activity [3]: Active | fold change (FC) [4]: 85 | Ratio IC50 [5]: 0.5 | Activity [6]: Active | Ratio IC50 [7]: 3.7 | Activity [8]: 13.8 days | IC50 [9]: 0.02 µM | Ratio IC50 [10]: 1.2 | IC50 [11]: 0.13 µM | Ratio IC50 [12]: 8 | Activity [13]: 15.6 days | Activity [14]: inactive | Activity [15]: 440 nM | IC50 [16]: 1.8 µM | fold change (FC) [17]: 10 | Ratio IC50 [18]: 20 | IC50 [19]: 5.3 µM | Activity [20]: Non-toxic | Activity [21]: Active | IC50 [22]: 2.4 µM | IC50 [23]: 6.4 µM | IC50 [24]: 9.4 µM | IC50 [25]: 4.1 µM | Activity [26]: Active | Ratio IC50 [27]: 6 | Drug uptake [28]: 52% | Ratio IC50 [29]: 1.3 | IC50 [30]: 2.5 µM | IC50 [31]: 21 µM | IC50 [32]: 0.07 µM | Activity [33]: Non-toxic | Activity [34]: inactive | Ratio IC50 [35]: 4.6 | Activity [36]: Active | Ratio IC50 [37]: 44 | IC50 [38]: 2 µM | IC50 [39]: 5.9 µM | Ratio IC50 [40]: 0.4 | Ratio IC50 [41]: 1.1 | fold change (FC) [42]: 9 | Ratio IC50 [43]: 0.8 | IC50 [44]: 3.5 µM

N[C@H](CSCC(=O)Nc1ccc([As](O)O)cc1)C(=O)NCC(=O)O
Drug uptake [28]: 197%

N[C@@H](CCC(=O)N[C@@H](CSCC(=O)Nc1ccc([As](O)O)cc1)C(=O)NCC(=O)O)C(=O)O
IC50 ([15]; Bos taurus, BAEC, 72 h): 10 µM | IC50 [16]: 14 µM | IC50 [19]: 41 µM | IC50 [22]: 13 µM | IC50 [23]: 43 µM | IC50 [24]: 51 µM | IC50 [25]: 25 µM | IC50 [30]: 42 µM | IC50 [31]: 270 µM | IC50 [38]: 23 µM | IC50 [39]: 43 µM

N[C@H](CSCC(=O)Nc1ccc([As](O)O)cc1)C(=O)O
Drug uptake [28]: 114%
